Most compounds without a hit are left out; they make up all but 2.7% or so of the library.
OX1R antag-1 = OX1R (HCRTR1) antagonists, primary screen, fluorescence, CHO/OX1R cells, Fluo-8 calcium, orexin A. Fluo-8 calcium fluorescence. inhibition, % at 5 µM. 0.43% of 330,000 active;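 active = inhibition above its plate's threshold, mean inhibition of all tested compounds on the plate plus 3 SD, cut at about 37% in these data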
OXTR potentiator = human OXTR potentiators, primary screen, fluorescence, CHO-OTR cells, Fluo-8 calcium. activation, % at 3 µM. AID 2445, 2010. Fluo-8 calcium fluorescence, potentiator mode; 0% = oxytocin EC15, 100% = EC100. 0.061% of 320,000 active. Oxytocin receptor (Homo sapiens), P30559;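 active = activation above that plate's cutoff, the mean activation of tested compounds plus 3 SD, cut at about 6.6% in these data, passing the limit was not always enough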
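Replication – single well per compound, singlicate · Assay system – CHO cell line stably expressing human OTR · Timing – 6 min pre-incubation, 100 s read · Measure – normalized max/min fluorescence ratio, % activation · Doses – 3.0 µM, one dose · Detection – Fluo-8 calcium dye fluorescence · Probe or stimulus – oxytocin near EC15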
CHO parental Ca = ATP-evoked calcium signal inhibitors, parental CHO, primary screen, counter-screen for OX1R antagonist project, cell-based, fluorescence, Fluo-8 calcium dye | AID 463079, 2010 | inhibition, % at 5.6 µM | 0.63% of 330,000 active | parental CHO-K1, ATP-induced calcium, Fluo-8 fluorescence;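 active = inhibition above that plate's mean sample inhibition plus 3 SD, cut at about 26% in these data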
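Material: Parental CHO cells | Reagent: ATP | Compound dosing: Single nominal dose of 5.6 µM per compound | Detection: Intracellular calcium via Fluo-8 no-wash fluorescent dye | Read-out: % inhibition of ATP-induced calcium mobilization | Benchmarks: Low control ATP plus DMSO, high control DMSO only | Replicates: Singlicate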
OXTR ag = human OXTR agonists, primary screen, fluorescence, CHO-OTR cells, Fluo-8 calcium | AID 2435, 2010 | activation, % at 3 µM | 0.32% of 320,000 active | Oxytocin receptor (Homo sapiens), P30559 | Fluo-8 calcium fluorescence; normalized: DMSO 0%, oxytocin 100%;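 active = activation above the mean of all tested compounds plus 3 SD, cutoff set per screening run, cut at about 20% in these data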;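 also: peak over basal fluorescence ratio from a 100 s FLIPR kinetic read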
OX1R antag-2 = antagonists of human orexin 1 receptor (OX1R); Orexin/Hypocretin receptor type 1 (Homo sapiens), O43613; OX1R-expressing cells, FRET antagonist read-out; inhibition, % at 6.6 µM; 1.8% of 330,000 active; in the data active = inhibition mostly above about 38%, no sharp cut-off; inactive = mostly below about 40%
V1R ag counter = agonists of human V1a receptor, primary screen, counter-screen for OXTR agonist project, fluorescence, CHO-V1R cells; AID 2797, 2010; Vasopressin V1a receptor (Homo sapiens), P37288; activation, % at 3 µM; 0.25% of 320,000 active; Fluo-8 calcium fluorescence, agonist mode; 0% DMSO, 100% 3 nM vasopressin;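 active = activation above the mean activation of all tested compounds plus 3 SD, per screening run, cut at about 20% in these data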;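 also: signal is peak over basal fluorescence ratio across a 100 second FLIPR read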
Target sequence (P37288 whole entry, looked up): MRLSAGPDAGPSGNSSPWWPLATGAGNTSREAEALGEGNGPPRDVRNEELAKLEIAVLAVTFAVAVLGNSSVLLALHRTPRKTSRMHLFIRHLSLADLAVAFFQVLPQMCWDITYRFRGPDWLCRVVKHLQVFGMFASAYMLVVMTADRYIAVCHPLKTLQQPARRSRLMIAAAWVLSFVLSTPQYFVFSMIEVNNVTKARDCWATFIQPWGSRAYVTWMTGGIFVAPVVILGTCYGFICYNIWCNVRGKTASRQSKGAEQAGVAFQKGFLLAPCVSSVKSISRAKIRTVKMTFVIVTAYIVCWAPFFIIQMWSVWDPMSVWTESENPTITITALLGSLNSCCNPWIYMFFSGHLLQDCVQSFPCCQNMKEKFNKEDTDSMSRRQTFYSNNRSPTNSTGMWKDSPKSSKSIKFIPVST
OX1R Fluo8 conf = OX1R (HCRTR1) antagonists, confirmation, fluorescence, CHO/OX1R cells, Fluo-8 calcium, orexin A. shares compounds with OX1R antag-1. orexin A calcium Fluo-8 fluorescence. inhibition, % at 5 µM. 38% of 1,100 active. AID 492963, 2010; in the data active = inhibition above about 29%
CHO Ca triplic = ATP-evoked calcium inhibition in parental CHO, counter-screen for OX1R antagonist project, cell-based, fluorescence, CHO-K1, triplicate | 9.3% of 1,100 active | shares compounds with OX1R antag-1 | ATP-induced calcium, Fluo-8 fluorescence | inhibition, % at 5.6 µM;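 active = inhibition above a per-plate limit, the mean inhibition of that plate's test compounds plus 3 SD, cut at about 25% in these data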
OX1R HTRF confirm = OX1R (HCRTR1) antagonists, confirmation, cell-based, HTRF | shares compounds with OX1R antag-2 | OX1R-expressing cells, HTRF antagonist assay | 49% of 1,800 active | inhibition, % at 6.6 µM | AID 492964, 2010; in the data active = inhibition above about 55%;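 also: CHO cells expressing OX1R stimulated with orexin A at about EC80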
CHO-K1 HTRF cnt = signal inhibition in parental CHO-K1 cells, counter-screen for OX1R antagonist project, cell-based, HTRF; inhibition, % at 6.6 µM; 48% of 1,800 active; HTRF counterscreen; shares compounds with OX1R antag-2; in the data active = inhibition above about 17%
A number is an active result.

For CC(C)C(NS(=O)(=O)c1cccc2nsnc12)C(=O)N1CCn2c1nc1ccccc12 (configuration not stated) the results were OX1R antag-1 inactive, OXTR potentiator inactive, CHO parental Ca inactive, OXTR ag inactive, OX1R antag-2 134, V1R ag counter inactive, OX1R Fluo8 conf inactive, CHO Ca triplic inactive, OX1R HTRF confirm 92 and CHO-K1 HTRF cnt inactive.
CCc1ccc(CN(C)CC(=O)Nc2ccc(S(=O)(=O)N3CCOCC3)cc2)cc1 was read as OX1R antag-1 inactive, OXTR potentiator inactive, CHO parental Ca inactive, OXTR ag inactive, OX1R antag-2 inactive and V1R ag counter inactive.
For Cc1cc(C(=O)N[C@H](c2ccccc2)[C@@]2(C)C[C@@H]2[C@@H](C)C(=O)Nc2ccc3ccccc3c2)n(C)n1 the results were OX1R antag-1 inactive, OXTR potentiator inactive, CHO parental Ca inactive, OXTR ag inactive, OX1R antag-2 inactive, V1R ag counter inactive, OX1R Fluo8 conf inactive and CHO Ca triplic inactive.
For CC(C)(C)c1ccc(NC(=O)C2=CC=CN3CCS(=O)(=O)N=C23)cc1 the results were OX1R antag-1 inactive, OXTR potentiator inactive, CHO parental Ca inactive, OXTR ag inactive, OX1R antag-2 inactive and V1R ag counter inactive.
CCOC(=O)c1cn(-c2c(Cl)cccc2Cl)c2cc(Cl)c([N+](=O)[O-])cc2c1=O was read as OX1R antag-1 inactive, OXTR potentiator inactive, CHO parental Ca inactive, OXTR ag inactive, OX1R antag-2 inactive and V1R ag counter inactive.
CCc1ccc(/C=C2/Sc3ccccc3N(CC(=O)NCC3CCCO3)C2=O)cc1 (configuration not stated) was read as OX1R antag-1 84, OXTR potentiator inactive, CHO parental Ca inactive, OXTR ag inactive, OX1R antag-2 95, V1R ag counter inactive, OX1R Fluo8 conf 45, CHO Ca triplic inactive, OX1R HTRF confirm 87 and CHO-K1 HTRF cnt inactive.
For CCOc1ccccc1C(=O)NC(C(=O)N(C)Cc1ccc2c(c1)OCO2)C(C)C (configuration not stated) the results were OX1R antag-1 inactive, OXTR potentiator inactive, CHO parental Ca inactive, OXTR ag inactive, OX1R antag-2 inactive and V1R ag counter inactive.
`CCc1ccc(-c2cc(C)no2)cc1S(=O)(=O)NCCCN1CCN(c2ccccc2)CC1` gave OX1R antag-1 inactive, OXTR potentiator inactive, CHO parental Ca inactive, OXTR ag inactive, OX1R antag-2 41, V1R ag counter inactive, OX1R Fluo8 conf inactive, CHO Ca triplic inactive, OX1R HTRF confirm inactive and CHO-K1 HTRF cnt inactive.
N#CC(=C1CCCC1)c1nc(-c2ccccc2O)cs1 was read as OX1R antag-1 67, OXTR potentiator inactive, CHO parental Ca inactive, OXTR ag inactive, OX1R antag-2 93, V1R ag counter inactive, OX1R Fluo8 conf 54, CHO Ca triplic inactive, OX1R HTRF confirm 94 and CHO-K1 HTRF cnt inactive.
`CCn1c(Cn2nnc(-c3ccccc3)n2)nnc1SCC(=O)Nc1ccccc1` gave OX1R antag-1 inactive, OXTR potentiator inactive, CHO parental Ca inactive, OXTR ag inactive, OX1R antag-2 50, V1R ag counter inactive, OX1R Fluo8 conf inactive, CHO Ca triplic inactive, OX1R HTRF confirm 56 and CHO-K1 HTRF cnt inactive.
For Cc1cc(C)cc(N(C(=O)c2ccccn2)C(C(=O)NC2CCCCC2)c2cccs2)c1 (configuration not stated) the results were OX1R antag-1 48, OXTR potentiator inactive, CHO parental Ca inactive, OXTR ag inactive, OX1R antag-2 64, V1R ag counter inactive, OX1R Fluo8 conf inactive, CHO Ca triplic inactive, OX1R HTRF confirm 67 and CHO-K1 HTRF cnt inactive.
Screening CSc1cccc(NC(=O)C2CCCN(S(=O)(=O)c3cccs3)C2)c1 (configuration not stated) returned OX1R antag-1 42, OXTR potentiator inactive, CHO parental Ca inactive, OXTR ag inactive, OX1R antag-2 61, V1R ag counter inactive, OX1R Fluo8 conf 50, CHO Ca triplic inactive, OX1R HTRF confirm 78 and CHO-K1 HTRF cnt inactive.
For COc1ccc2c(Cl)c(C(=O)N/N=C/c3c(C)[nH]c4ccccc34)sc2c1 the results were OX1R antag-1 41, OXTR potentiator inactive, CHO parental Ca inactive, OXTR ag inactive, OX1R antag-2 65, V1R ag counter inactive, OX1R Fluo8 conf 63, CHO Ca triplic inactive, OX1R HTRF confirm 93 and CHO-K1 HTRF cnt inactive.
CCN(CC)c1ccc(/C=N/NC(=O)c2ccc(Br)o2)cc1 was read as OX1R antag-1 inactive, OXTR potentiator inactive, CHO parental Ca inactive, OXTR ag inactive, OX1R antag-2 91, V1R ag counter inactive, OX1R Fluo8 conf 55, CHO Ca triplic inactive, OX1R HTRF confirm 90 and CHO-K1 HTRF cnt inactive.
Screening COc1cccc(NC(=O)c2ccc(C(=O)c3ccccc3)o2)c1 returned OX1R antag-1 53, OXTR potentiator inactive, CHO parental Ca inactive, OXTR ag inactive, OX1R antag-2 100, V1R ag counter inactive, OX1R Fluo8 conf 33, CHO Ca triplic inactive, OX1R HTRF confirm 78 and CHO-K1 HTRF cnt inactive.
Screening O=C(CN1c2ccccc2S(=O)(=O)c2ccccc21)NCc1ccc(F)cc1 returned OX1R antag-1 inactive, OXTR potentiator inactive, CHO parental Ca inactive, OXTR ag inactive, OX1R antag-2 inactive, V1R ag counter inactive, OX1R Fluo8 conf inactive and CHO Ca triplic inactive.
Cc1nc2ccc(NC(=O)CCC3CCCC3)cc2s1 was read as OX1R antag-1 inactive, OXTR potentiator inactive, CHO parental Ca inactive, OXTR ag inactive, OX1R antag-2 inactive and V1R ag counter inactive.
Cc1cc(OCC(=O)Nc2cccc(S(=O)(=O)N3CCCCC3)c2)ccc1Cl was read as OX1R antag-1 inactive, OXTR potentiator inactive, CHO parental Ca inactive, OXTR ag inactive, OX1R antag-2 inactive, V1R ag counter inactive, OX1R Fluo8 conf inactive and CHO Ca triplic inactive.
CC(C)c1ccc(CN(C)C(=O)c2ccc(S(=O)(=O)NCc3ccco3)cc2)cc1 was read as OX1R antag-1 44, OXTR potentiator inactive, CHO parental Ca inactive, OXTR ag inactive, OX1R antag-2 42, V1R ag counter inactive, OX1R Fluo8 conf inactive, CHO Ca triplic 25, OX1R HTRF confirm inactive and CHO-K1 HTRF cnt inactive.
